From ChEMBL document CHEMBL5705899 (Biochem J, 2014) come the findings set out here.

Activity calls are given as the source filed them. No cut-off for these calls is given here.

Assay [1] addresses Serine/threonine-protein kinase tousled-like 1 (Homo sapiens) (UniProt Q9UKI8). Briefly: Inhibition of human TLK1 at 1 uM using RB-CTF as substrate in presence of 33P-ATP by ProQinase assay.
Assay [2] has as its target Dual specificity tyrosine-phosphorylation-regulated kinase 1B (Homo sapiens) (UniProt Q9Y463). Kind of assay: Inhibition of human DYRK1B at 1 uM using RBER-CHKtide as substrate in presence of 33P-ATP by ProQinase assay.
Assay [3] addresses Protein kinase C eta type (Homo sapiens) (UniProt P24723). Kind of assay: Inhibition of human PKCeta at 1 uM using histon H2B as substrate in presence of 33P-ATP by ProQinase assay.
The target of assay [4] is G protein-coupled receptor kinase 4 (Homo sapiens) (UniProt P32298). Kind of assay: Inhibition of human GRK4 at 1 uM using casein as substrate in presence of 33P-ATP by ProQinase assay.
The subject of a further assay is U2OS. Briefly: Inhibition of PI3K in human U2OS cells expressing FLAG-tagged SGK3 assessed as reduction in AKT phosphorylation at T308 residues at 0.01 to 1 uM 1 hr by immunoblot analysis. It counts as cell-based. The note with it: dose 0.01-1 µM. An outline of the steps:
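Flp-In T-REx U2OS cells were grown in McCoy medium with 10% FBS. Expression of C-terminally FLAG-tagged full-length SGK3 was induced with 0.01 mg/ml doxycycline for 24 h. Cells were treated with inhibitor for 1 h and lysed in phosphatase-inhibitor buffer. Lysates were cleared at 16000 g for 10 min at 4°C, protein was measured by Bradford, and phosphorylation was read by immunoblot with ECL detection.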
(Immunoblotting shows a protein as a band on a membrane.)

Assay [5] deals with Receptor tyrosine-protein kinase erbB-4 (Homo sapiens) (UniProt Q15303). Briefly: Inhibition of human ERBB4 at 1 uM using polyEy as substrate in presence of 33P-ATP by ProQinase assay.
Assay [6] concerns the target Serine/threonine-protein kinase Sgk1 (Homo sapiens) (UniProt O00141). Briefly: Inhibition of human SGK1 at 1 uM using RBER-GSK3 as substrate in presence of 33P-ATP by ProQinase assay.
Assay [7] has as its target STE20-like serine/threonine-protein kinase (Homo sapiens) (UniProt Q9H2G2). Briefly: Inhibition of human SLK at 1 uM using RB-S6P as substrate in presence of 33P-ATP by ProQinase assay.
The target of assay [8] is Serine/threonine-protein kinase PAK 6 (Homo sapiens) (UniProt Q9NQU5). Kind of assay: Inhibition of recombinant human N-terminal GST-tagged PAK6 (2 to 681 residues) expressed in Escherichia coli assessed as remaining activity at 1 uM using RRRLSFAEPG as substrate incubated for 30 mins in presence of [gamma-33P]ATP by filter binding method relative to control.
Serine/threonine-protein kinase PAK 6 (Homo sapiens), sequence (Q9NQU5 whole entry, looked up, the tested form may be a part): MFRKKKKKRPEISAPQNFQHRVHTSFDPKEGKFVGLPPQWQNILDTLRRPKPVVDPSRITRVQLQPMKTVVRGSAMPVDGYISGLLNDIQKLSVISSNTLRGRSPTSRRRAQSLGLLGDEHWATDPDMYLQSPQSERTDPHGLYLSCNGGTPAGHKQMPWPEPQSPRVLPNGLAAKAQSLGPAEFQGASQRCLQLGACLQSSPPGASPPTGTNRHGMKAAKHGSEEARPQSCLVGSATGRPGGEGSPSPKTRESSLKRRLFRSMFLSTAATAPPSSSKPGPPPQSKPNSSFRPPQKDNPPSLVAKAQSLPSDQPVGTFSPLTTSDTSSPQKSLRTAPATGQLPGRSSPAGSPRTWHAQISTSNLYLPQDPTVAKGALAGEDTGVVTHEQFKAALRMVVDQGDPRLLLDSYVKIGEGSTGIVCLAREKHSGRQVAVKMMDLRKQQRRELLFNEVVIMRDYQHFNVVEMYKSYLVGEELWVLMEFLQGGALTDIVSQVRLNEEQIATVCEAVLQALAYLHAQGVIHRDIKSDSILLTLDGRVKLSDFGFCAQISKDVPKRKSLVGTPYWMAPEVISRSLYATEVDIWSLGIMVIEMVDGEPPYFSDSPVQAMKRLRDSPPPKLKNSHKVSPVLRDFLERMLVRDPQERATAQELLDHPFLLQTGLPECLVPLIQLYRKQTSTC
Assay [9] has as its target Serine/threonine-protein kinase ULK2 (Homo sapiens) (UniProt Q8IYT8). Kind of assay: Inhibition of recombinant human ULK2 (1 to 1036 residues) expressed in baculovirus infected Sf21 cells assessed as remaining activity at 1 uM using MBP as substrate incubated for 30 mins in presence of [gamma-33P]ATP by filter binding method relative to control.
For assay [10], the target named is Mitogen-activated protein kinase kinase kinase 5 (Homo sapiens) (UniProt Q99683). Kind of assay: Inhibition of human ASK1 at 1 uM using RBER-GSK3 as substrate in presence of 33P-ATP by ProQinase assay.
Mitogen-activated protein kinase kinase kinase 5 (Homo sapiens), sequence (Q99683 whole entry, the tested form may be a part): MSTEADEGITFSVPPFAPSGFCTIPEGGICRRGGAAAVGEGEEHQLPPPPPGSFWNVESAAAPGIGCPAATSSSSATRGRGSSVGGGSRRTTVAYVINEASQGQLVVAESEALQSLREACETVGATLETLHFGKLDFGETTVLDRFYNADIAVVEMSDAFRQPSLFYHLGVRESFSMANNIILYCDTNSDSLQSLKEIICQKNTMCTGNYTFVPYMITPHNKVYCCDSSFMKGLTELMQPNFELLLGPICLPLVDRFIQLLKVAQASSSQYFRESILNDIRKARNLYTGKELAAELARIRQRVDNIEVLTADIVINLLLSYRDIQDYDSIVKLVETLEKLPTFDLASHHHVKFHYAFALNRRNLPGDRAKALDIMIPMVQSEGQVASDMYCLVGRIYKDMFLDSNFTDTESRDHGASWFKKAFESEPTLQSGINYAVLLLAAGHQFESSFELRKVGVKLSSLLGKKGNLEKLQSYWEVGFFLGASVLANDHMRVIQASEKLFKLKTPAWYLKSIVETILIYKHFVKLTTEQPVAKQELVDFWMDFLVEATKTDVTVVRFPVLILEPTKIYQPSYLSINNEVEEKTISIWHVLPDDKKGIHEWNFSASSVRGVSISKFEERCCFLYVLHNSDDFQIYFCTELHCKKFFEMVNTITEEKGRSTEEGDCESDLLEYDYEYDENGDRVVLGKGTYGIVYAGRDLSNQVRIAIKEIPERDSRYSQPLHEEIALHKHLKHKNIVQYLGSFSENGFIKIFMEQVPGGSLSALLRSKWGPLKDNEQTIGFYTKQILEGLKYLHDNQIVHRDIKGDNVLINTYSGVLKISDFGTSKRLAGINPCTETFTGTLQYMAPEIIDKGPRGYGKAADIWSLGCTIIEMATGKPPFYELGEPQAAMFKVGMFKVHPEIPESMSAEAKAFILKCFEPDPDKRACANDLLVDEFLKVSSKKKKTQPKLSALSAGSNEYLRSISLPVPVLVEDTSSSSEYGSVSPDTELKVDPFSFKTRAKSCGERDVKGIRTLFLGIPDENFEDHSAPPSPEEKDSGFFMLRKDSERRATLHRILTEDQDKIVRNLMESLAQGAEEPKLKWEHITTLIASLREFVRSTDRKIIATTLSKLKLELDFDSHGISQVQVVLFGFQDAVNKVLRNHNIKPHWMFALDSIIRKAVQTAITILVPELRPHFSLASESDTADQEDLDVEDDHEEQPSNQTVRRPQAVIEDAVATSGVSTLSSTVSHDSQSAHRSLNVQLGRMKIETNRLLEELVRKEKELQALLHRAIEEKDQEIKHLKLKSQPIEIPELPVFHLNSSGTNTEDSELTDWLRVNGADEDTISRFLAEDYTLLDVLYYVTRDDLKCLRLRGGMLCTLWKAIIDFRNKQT
Assay [11] concerns the target Serine/threonine-protein kinase tousled-like 1 (Homo sapiens) (UniProt Q9UKI8). Kind of assay: Inhibition of recombinant human N-terminal GST-tagged TLK1 (1 to 766 residues) expressed in Escherichia coli assessed as remaining activity at 1 uM using MBP as substrate incubated for 30 mins in presence of [gamma-33P]ATP by filter binding method relative to control.
The target of assay [12] is Protein kinase C beta type (Homo sapiens) (UniProt P05771). Kind of assay: Inhibition of human PKCbeta1 at 1 uM using 3xChocktide-PKC as substrate in presence of 33P-ATP by ProQinase assay.
The target of assay [13] is Tyrosine-protein kinase ABL2 (Homo sapiens) (UniProt P42684). Kind of assay: Inhibition of human ABL2 at 1 uM using poly(Ala,Glu,Lys,Tyr) as substrate in presence of 33P-ATP by ProQinase assay.
In assay [14] the target is Serine/threonine-protein kinase Sgk3 (Homo sapiens) (UniProt Q96BR1). Kind of assay: Inhibition of human SGK3 at 1 uM using RBER-GSK3 as substrate in presence of 33P-ATP by ProQinase assay.
For assay [15], the target named is MAP kinase-activated protein kinase 3 (Homo sapiens) (UniProt Q16644). Kind of assay: Inhibition of recombinant human N-terminal GST-tagged MAPKAPK3 (2 to 382 residues) expressed in Escherichia coli assessed as remaining activity at 1 uM using KKLNRTLSVA as substrate incubated for 30 mins in presence of [gamma-33P]ATP by filter binding method relative to control.

The species named for the next assay is Homo sapiens. Briefly: Inhibition of recombinant human N-terminal His6-tagged PI3Kalpha E542K mutant (2 to 1068 residues)/p85A (1 to 724 residues) expressed in baculovirus expression system at 1 uM using diC8 PIP2 as substrate incubated for 80 mins by ADP-Glo assay. (In general: ADP-Glo first removes unused ATP, then detects ADP through luciferase.)
Assay [16] deals with Aurora kinase B (Homo sapiens) (UniProt Q96GD4). Briefly: Inhibition of recombinant human N-terminal His6-tagged Aurora B (1 to 344 residues) expressed in Escherichia coli assessed as remaining activity at 1 uM using LRRLSLGLRRLSLGLRRLSLGLRRLSLG as substrate incubated for 30 mins in presence of [gamma-33P]ATP by filter binding method relative to control.
Aurora kinase B (Homo sapiens), sequence (Q96GD4 whole entry, the tested form may be a part): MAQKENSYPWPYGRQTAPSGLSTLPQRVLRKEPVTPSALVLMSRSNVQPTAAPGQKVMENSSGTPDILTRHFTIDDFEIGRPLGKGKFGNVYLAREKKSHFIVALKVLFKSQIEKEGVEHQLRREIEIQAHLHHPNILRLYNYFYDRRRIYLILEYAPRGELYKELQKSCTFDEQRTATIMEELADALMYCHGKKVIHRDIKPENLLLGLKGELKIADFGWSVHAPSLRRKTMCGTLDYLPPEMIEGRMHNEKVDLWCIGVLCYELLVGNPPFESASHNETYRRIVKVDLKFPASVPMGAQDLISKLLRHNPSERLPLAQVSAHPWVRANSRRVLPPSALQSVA
For assay [17], the target named is Insulin-like growth factor 1 receptor (Homo sapiens) (UniProt P08069). Briefly: Inhibition of recombinant human N-terminal His6-tagged IGF1R (954 to 1367 residues) expressed in baculovirus infected Sf21 cells assessed as remaining activity at 1 uM using KKKSPGEYVNIEFG as substrate incubated for 30 mins in presence of [gamma-33P]ATP by filter binding method relative to control.

Assay [18] addresses Tyrosine-protein kinase SYK (Homo sapiens) (UniProt P43405). Kind of assay: Inhibition of recombinant human N-terminal His6-tagged SYK (1 to 635 residues) expressed in baculovirus infected Sf21 cells assessed as remaining activity at 1 uM using Poly (Glu,Tyr) as substrate incubated for 30 mins in presence of [gamma-33P]ATP by filter binding method relative to control.
The target in assay [19] is Mitogen-activated protein kinase kinase kinase 9 (Homo sapiens) (UniProt P80192). Briefly: Inhibition of human MAP3K9 at 1 uM using RBER-GSK3 as substrate in presence of 33P-ATP by ProQinase assay.
Assay [20] has as its target Serine/threonine-protein kinase pim-1 (Homo sapiens) (UniProt P11309). Kind of assay: Inhibition of human PIM1 at 1 uM using RBER-GSK3 as substrate in presence of 33P-ATP by ProQinase assay.
The target of assay [21] is Serine/threonine-protein kinase tousled-like 2 (Homo sapiens) (UniProt Q86UE8). Kind of assay: Inhibition of human TLK2 at 1 uM using RB-S6P as substrate in presence of 33P-ATP by ProQinase assay.
Serine/threonine-protein kinase tousled-like 2 (Homo sapiens), sequence (Q86UE8 whole entry, looked up): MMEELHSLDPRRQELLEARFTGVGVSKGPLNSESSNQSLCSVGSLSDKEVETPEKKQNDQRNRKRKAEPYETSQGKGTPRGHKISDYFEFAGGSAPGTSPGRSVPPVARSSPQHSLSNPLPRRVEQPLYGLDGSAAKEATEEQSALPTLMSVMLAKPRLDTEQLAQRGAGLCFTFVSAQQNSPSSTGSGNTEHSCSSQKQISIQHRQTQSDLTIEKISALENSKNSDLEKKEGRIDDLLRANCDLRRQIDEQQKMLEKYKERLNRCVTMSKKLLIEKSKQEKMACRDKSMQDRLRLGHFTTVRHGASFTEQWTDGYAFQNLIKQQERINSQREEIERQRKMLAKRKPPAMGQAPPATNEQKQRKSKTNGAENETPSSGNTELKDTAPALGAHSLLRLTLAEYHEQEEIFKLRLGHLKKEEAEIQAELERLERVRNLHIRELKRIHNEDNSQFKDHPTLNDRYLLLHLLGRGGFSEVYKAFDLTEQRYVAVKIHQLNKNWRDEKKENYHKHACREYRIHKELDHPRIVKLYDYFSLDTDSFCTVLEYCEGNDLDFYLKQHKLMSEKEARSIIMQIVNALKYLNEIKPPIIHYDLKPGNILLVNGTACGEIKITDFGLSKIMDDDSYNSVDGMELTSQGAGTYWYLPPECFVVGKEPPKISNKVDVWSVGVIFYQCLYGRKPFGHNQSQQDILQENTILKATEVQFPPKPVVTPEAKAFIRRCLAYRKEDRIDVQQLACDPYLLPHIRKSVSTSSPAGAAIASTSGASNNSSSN

Serine/threonine-protein kinase tousled-like 1 (Homo sapiens), sequence (Q9UKI8 whole entry, the tested form may be a part): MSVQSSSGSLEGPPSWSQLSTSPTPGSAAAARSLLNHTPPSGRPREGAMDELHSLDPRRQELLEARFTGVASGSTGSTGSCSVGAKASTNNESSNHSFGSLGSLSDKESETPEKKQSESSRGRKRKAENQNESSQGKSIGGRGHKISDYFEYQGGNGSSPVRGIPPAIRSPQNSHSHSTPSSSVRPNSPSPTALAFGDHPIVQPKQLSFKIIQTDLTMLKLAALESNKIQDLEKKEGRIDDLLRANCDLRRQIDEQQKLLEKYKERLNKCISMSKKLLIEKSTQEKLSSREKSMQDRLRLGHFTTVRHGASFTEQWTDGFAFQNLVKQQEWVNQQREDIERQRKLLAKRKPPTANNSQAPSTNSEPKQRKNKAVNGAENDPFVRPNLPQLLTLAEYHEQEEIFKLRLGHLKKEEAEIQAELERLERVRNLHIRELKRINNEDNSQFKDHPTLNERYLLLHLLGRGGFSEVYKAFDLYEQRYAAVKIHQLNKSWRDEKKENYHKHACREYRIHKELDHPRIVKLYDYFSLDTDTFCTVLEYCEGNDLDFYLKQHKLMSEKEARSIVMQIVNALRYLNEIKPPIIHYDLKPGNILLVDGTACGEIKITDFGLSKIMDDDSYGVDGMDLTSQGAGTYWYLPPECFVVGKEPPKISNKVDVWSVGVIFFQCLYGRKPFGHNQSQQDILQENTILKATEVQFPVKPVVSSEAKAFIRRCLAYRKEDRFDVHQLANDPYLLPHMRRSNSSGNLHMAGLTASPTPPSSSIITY
Protein kinase C eta type (Homo sapiens), sequence (P24723 whole entry): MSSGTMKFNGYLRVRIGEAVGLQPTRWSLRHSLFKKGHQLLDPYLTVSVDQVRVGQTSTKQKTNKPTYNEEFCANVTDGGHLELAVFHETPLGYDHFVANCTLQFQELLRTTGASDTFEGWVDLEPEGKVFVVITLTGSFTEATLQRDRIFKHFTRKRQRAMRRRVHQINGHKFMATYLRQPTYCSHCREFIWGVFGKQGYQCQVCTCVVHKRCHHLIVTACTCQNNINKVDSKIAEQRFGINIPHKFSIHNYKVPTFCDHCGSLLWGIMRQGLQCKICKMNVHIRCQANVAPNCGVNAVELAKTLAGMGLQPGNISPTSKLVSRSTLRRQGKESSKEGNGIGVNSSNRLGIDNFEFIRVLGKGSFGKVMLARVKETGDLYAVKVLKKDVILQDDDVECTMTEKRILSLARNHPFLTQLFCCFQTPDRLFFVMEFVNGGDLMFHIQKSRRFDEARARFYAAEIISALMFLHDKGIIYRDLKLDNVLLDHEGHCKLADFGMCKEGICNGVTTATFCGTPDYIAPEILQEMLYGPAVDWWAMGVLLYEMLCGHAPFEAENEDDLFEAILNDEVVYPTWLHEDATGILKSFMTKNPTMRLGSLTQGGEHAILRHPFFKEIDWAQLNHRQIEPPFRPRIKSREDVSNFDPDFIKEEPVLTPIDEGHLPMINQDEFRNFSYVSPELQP
Serine/threonine-protein kinase pim-1 (Homo sapiens), sequence (P11309 whole entry, looked up): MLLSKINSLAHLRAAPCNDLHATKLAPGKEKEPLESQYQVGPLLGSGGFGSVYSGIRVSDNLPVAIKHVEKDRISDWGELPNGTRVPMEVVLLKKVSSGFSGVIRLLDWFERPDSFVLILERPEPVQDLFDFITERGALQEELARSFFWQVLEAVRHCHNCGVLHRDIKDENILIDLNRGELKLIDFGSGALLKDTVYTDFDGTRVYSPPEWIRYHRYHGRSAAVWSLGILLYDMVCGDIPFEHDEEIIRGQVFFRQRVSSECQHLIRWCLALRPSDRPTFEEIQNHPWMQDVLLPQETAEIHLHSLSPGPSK

Regarding `CC(C)(O)CNc1ncc(-c2ccnc(Nc3ccnc(Cl)c3)n2)c(CC2CC2)n1`, the inhibition result (in assay [1]; in [2]; in [3]; in assay [4]; with U2OS; in assay [5]) was “inactive” in each case. The inhibition result in [6], in assay [7], in assay [10], in [12], in assay [13] and in assay [14] was “inactive” each time. For the same compound, the inhibition entry (in the assay filed under Homo sapiens; in assay [19]; in assay [20]; in assay [21]) was “inactive” throughout. The Activity in assay [8] is 97%; in assay [9], 118%; in [11], 100%; in assay [15], 115%; in [16], 83%; in assay [17], 101%. Also, the Activity in assay [18] amounted to 91%.
